The source of these data is ChEMBL document CHEMBL3045688, “Cytotoxic and insecticidal activities of derivatives of harmine, a natural insecticidal component isolated from Peganum harmala” (2010).

Values after ≈ are worked out from the molar mass of the structure shown. Active and inactive are the calls of the source. The rule behind the calls is not given here.

A short description of experiment [1]: Cytotoxicity against Spodoptera frugiperda (fall armyworm) Sf9 cells assessed as growth inhibition at 200 mg/L after 24 hr by MTT assay. The conditions noted are these: for inhibition of growth at 200 µg/mL: Spodoptera frugiperda, Sf9, 24 h, read-out: GI. Format: functional. A digest of the protocol:
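Sf9 cells kept at 27 °C in TC-199-MK with 10% FCS, L-glutamine and penicillin–streptomycin–neomycin. Log-phase cells in 96-well plates were exposed for 6, 12 or 24 h to compounds diluted in medium from a 1,000 mg/L DMSO stock, with 1% DMSO final; DMSO alone as control. MTT added for 3 h, formazan dissolved in DMSO, A570 read. Inhibition % = (Acontrol−Atreatment)/Acontrol×100. Run in triplicate.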
For orientation: Tetrazolium assays rely on reduction of a dye to a coloured formazan, in cell work by metabolically active cells.

The subject of experiment [2] is Lipaphis erysimi. As to the kind of experiment: Insecticidal activity against Lipaphis erysimi (mustard aphids) assessed as increase in mortality at 50 to 200 mg/L after 24 to 48 hr. Format: functional, organism-based. The gist of the method: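 Apterous adult Lipaphis erysimi reared on mustard leaves. Leaf discs carrying 30–50 aphids dipped 3 s in aqueous suspensions (10 g/L DMSO/acetone stock, 0.5% emulsifier) at 50, 100, 200 mg/L final, blotted, held at 25 ± 1 °C and 50–60% RH. Mortality scored at 24 and 48 h, corrected against solvent control. Triplicate; LC50/LC90 by probit–log concentration regression.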

The test system of experiment [3] is Lipaphis erysimi. Put plainly: Insecticidal activity against Lipaphis erysimi (mustard aphids) assessed as mortality at 200 mg/L after 48 hr. Format: functional. The conditions noted are these: in Brassica. The gist of the method:
(§1)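 Apterous adult Lipaphis erysimi reared on mustard leaves. Compounds from a 10 g/L DMSO–acetone stock suspended in water with 0.5% emulsifier to 50, 100 or 200 mg/L. Leaf discs carrying 30–50 aphids were dipped 3 s and blotted, then held at 25 ± 1 °C and 50–60% RH. Mortality scored at 24 and 48 h and corrected against solvent control. Triplicate; LC50/LC90 by probit–log concentration regression.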

Experiment [4] concerns Culex quinquefasciatus. Put plainly: Insecticidal activity against fourth-instar larval stage of Culex quinquefasciatus assessed as increase in mortality at 50 to 100 mg/L after 24 hr. Format: functional, organism-based. A digest of the protocol: (§2)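 Early 4th-instar Culex pipiens quinquefasciatus larvae, 20 per bowl in 10 mL test solution. Compounds taken from a 10 g/L DMSO/acetone stock into water with 0.5% Tween-80 (final 1, 10, 50, 100 mg/L), held at 27 °C. Dead larvae, those unable to reach the surface on shaking, counted at 0, 2, 12 and 24 h. Abbott-corrected against solvent control, triplicate; LC50/LC90 by probit regression.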

The test system of experiment [5] is Culex quinquefasciatus. As to the kind of experiment: Insecticidal activity against fourth-instar larval stage of Culex quinquefasciatus assessed as mortality at 1 mg/L after 24 hr. Format: functional. A digest of the protocol: (§3)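 Early 4th-instar Culex pipiens quinquefasciatus from laboratory cultures, 20 per bowl in 10 mL test solution at 27 °C. Compounds from a 10 g/L DMSO–acetone stock suspended in water with 0.5% Tween-80 to 1, 10, 50 or 100 mg/L final. Dead larvae, those unable to reach the surface on shaking, counted at 0, 2, 12 and 24 h. Abbott-corrected against solvent control; triplicate; probit analysis.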

Experiment [6] concerns Culex quinquefasciatus. Put plainly: Insecticidal activity against fourth-instar larval stage of Culex quinquefasciatus assessed as increase in mortality after 2 to 24 hr. Format: functional, organism-based. The gist of the method: as §2
The subject of experiment [7] is Sf9. As to the kind of experiment: Cytotoxicity against Spodoptera frugiperda (fall armyworm) Sf9 cells assessed as growth inhibition at 1 to 200 mg/L after 6 to 24 hr by MTT assay. Format: functional, cell-based. The gist of the method: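 Sf9 insect cells grown at 27 °C in TC-199-MK with 10% FCS, L-glutamine and penicillin–streptomycin–neomycin. Log-phase cells exposed to compounds (DMSO stock, 1% final solvent), 6, 12 or 24 h. MTT (5 mg/mL stock) added for a further 3 h, formazan dissolved in DMSO, A570 read. Inhibition = (A control − A treated)/A control ×100. Solvent-only control, triplicate.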

The subject of experiment [8] is Culex quinquefasciatus. Put plainly: Insecticidal activity against fourth-instar larval stage of Culex quinquefasciatus assessed as increase in mortality at 50 mg/L after 24 hr. Format: functional, organism-based. The gist of the method:
as §2

The test system of experiment [9] is Lipaphis erysimi. Put plainly: Insecticidal activity against Lipaphis erysimi (mustard aphids) assessed as mortality at 50 mg/L after 24 hr. Type of experiment: functional. The conditions noted are these: in Brassica. A digest of the protocol: as §1
For experiment [10], the system named is Culex quinquefasciatus. Put plainly: Insecticidal activity against fourth-instar larval stage of Culex quinquefasciatus assessed as increase in mortality after 24 hr. Type of experiment: functional. A digest of the protocol: as §3
Experiment [11] deals with Lipaphis erysimi. As to the kind of experiment: Insecticidal activity against Lipaphis erysimi (mustard aphids) assessed as increase in mortality after 48 hr. Format: functional.
Experiment [12] has as its system Culex quinquefasciatus. As to the kind of experiment: Insecticidal activity against fourth-instar larval stage of Culex quinquefasciatus assessed as mortality at 100 mg/L after 24 hr. Type of experiment: functional. The gist of the method:
as §3

The term mortality denotes the share of the test organisms that died. As for `COc1ccc2c(c1)[nH]c1c(C)nccc12` [HARMINE], the Imax in experiment [1] amounted to 40.31%. In addition, the result in [2] and in [4] was Active. For the same compound, in experiment [3], the mortality at 200 µg/mL was 49.6%.

`COc1cc(C2NC(C(=O)O)Cc3c2[nH]c2ccccc32)ccc1O` (stereo unspecified): the mortality at 1 µg/mL in experiment [5] is less than 34.9%. Also, the Activity result in experiment [6] is “Dose-dependent effect”. Besides, the result in experiment [2] and in experiment [4] was Active.

In the case of `COC(=O)C1Cc2c([nH]c3ccccc23)C(C)N1` (stereo unspecified), in [5], the mortality at 1 µg/mL is less than 34.9%. The Activity entry in experiment [6] was “Dose-dependent effect”. Besides, the result in experiment [2] and in [4] was Active.

As to `COC(=O)c1cc2c([nH]c3ccccc32)c(-c2ccccc2O)n1`, in [5], the mortality at 1 µg/mL was less than 34.9%. Moreover, the Activity result in [6] was “Dose-dependent effect”. For the same compound, the result in [2] and in experiment [4] was Active.

In the case of `COC(=O)C1Cc2c([nH]c3ccccc23)C(C(Cl)(Cl)Cl)N1` (stereo unspecified), in experiment [5], the mortality at 1 µg/mL was less than 34.9%. In [6], the Activity result is “Dose-dependent effect”. Moreover, the result in [2] and in experiment [4] was Active. Besides, in [7], the “growth inhibition (GI)” value is “inactive”.

Take `CC1NC(C(=O)O)Cc2c1[nH]c1ccccc21` (stereo unspecified): the mortality at 1 µg/mL in experiment [5] is less than 34.9%. Also, in [6], the Activity result was “Dose-dependent effect”. The result in [2] and in experiment [4] was Active.

For the compound `O=C(O)C1Cc2c([nH]c3ccccc23)C(c2ccccc2)N1` (stereo unspecified), the outcome in experiment [8] was Active. Besides, the inhibition of growth at 200 µg/mL in experiment [1] was 71.5%. For the same compound, in [5], the mortality at 1 µg/mL is less than 34.9%. Moreover, the Activity result in experiment [6] was “Dose-dependent effect”. The mortality at 50 µg/mL in experiment [9] was 36.4%. The LC90 in experiment [10] amounted to 88.29 mg/L (≈ 302 µM); in experiment [11] it was 240.1 mg/L (≈ 821 µM). Moreover, in experiment [3], the mortality at 200 µg/mL is 87.3%. Further, in [12], the mortality at 100 µg/mL was 93.3%.

As for `COC(=O)C1Cc2c([nH]c3ccccc23)C(c2ccccc2)N1` (stereo unspecified), in experiment [5], the mortality at 1 µg/mL is less than 34.9%. Moreover, the Activity result in [6] is “Dose-dependent effect”. For the same compound, the result in experiment [2] and in [4] was Active.

For the compound `O=C(O)C1Cc2c([nH]c3ccccc23)CN1` (stereo unspecified), the mortality at 1 µg/mL in experiment [5] was less than 34.9%. Also, in experiment [6], the Activity entry is “Dose-dependent effect”. Moreover, the outcome in experiment [2] and in experiment [4] was Active.

With `COC(=O)c1cc2c([nH]c3ccccc32)c(-c2ccc(Cl)cc2)n1`, in [5], the mortality at 1 µg/mL is less than 34.9%. Further, in experiment [6], the Activity result was “Dose-dependent effect”. For the same compound, the result in [2] and in experiment [4] was Active.

On to `COC(=O)c1cc2c([nH]c3ccccc32)c(C)n1`, for which the mortality at 1 µg/mL in experiment [5] is less than 34.9%. In addition, the Activity result in experiment [6] is “Dose-dependent effect”. For the same compound, the result in experiment [2] and in [4] was Active.

Take `Cc1nc(C(=O)O)cc2c1[nH]c1ccccc12` [HARMAN-3-CARBOXYLIC ACID]: the mortality at 1 µg/mL in experiment [5] is less than 34.9%. For the same compound, the Activity result in experiment [6] was “Dose-dependent effect”. Further, the result in experiment [2] and in experiment [4] was Active.

With `O=C(O)C1Cc2c([nH]c3ccccc23)C(C(Cl)(Cl)Cl)N1` (stereo unspecified), the mortality at 1 µg/mL in experiment [5] was less than 34.9%. In addition, the Activity entry in experiment [6] is “Dose-dependent effect”. The result in experiment [2] and in experiment [4] was Active.

As for `COC(=O)c1cc2c([nH]c3ccccc32)c(-c2c(C)nn(-c3ccccc3)c2Cl)n1`, in experiment [1], the inhibition of growth at 200 µg/mL is 60.9%. The mortality at 1 µg/mL in experiment [5] is less than 34.9%. Moreover, in experiment [6], the Activity result was “Dose-dependent effect”. Besides, the result in [2] and in [4] was Active.

Broadly, the LC50 is the concentration lethal to half of the exposed cells or organisms. As for `COC(=O)c1cc2c([nH]c3ccccc32)c(-c2ccccc2)n1`, in [8], the result was Active. Further, the mortality at 1 µg/mL in [5] was less than 34.9%. Further, the Activity result in experiment [6] is “Dose-dependent effect”. For the same compound, the mortality at 50 µg/mL in [9] turned out to be 15.3%. For the same compound, the values for the LC90 in experiment [10] and in [11] were 295.13 mg/L (≈ 976 µM) and 418.63 mg/L (≈ 1380 µM), respectively. Besides, the LC50 turned out to be 24 µg/mL (≈ 79.3 µM) in experiment [10] (Culex quinquefasciatus, Instar larval stage, 24 h) and 68 µg/mL (≈ 225 µM) in experiment [11] (Lipaphis erysimi, in Brassica, 48 h). Moreover, in experiment [3], the mortality at 200 µg/mL stood at 75.8%. In addition, the mortality at 100 µg/mL in experiment [12] was determined as 80.5%.

`COC(=O)C1Cc2c([nH]c3ccccc23)CN1` (stereo unspecified): the mortality at 1 µg/mL in experiment [5] was less than 34.9%. In addition, in [6], the Activity result was “Dose-dependent effect”. Also, the result in [2] and in experiment [4] was Active.

`COC(=O)C1Cc2c([nH]c3ccccc23)C(c2ccc(O)c(OC)c2)N1` (stereo unspecified): the mortality at 1 µg/mL in experiment [5] is less than 34.9%. Also, the Activity result in [6] is “Dose-dependent effect”. Further, the result in [2] and in [4] was Active.
